Results taken from ChEMBL document CHEMBL2016446, “Trivalent ultrashort lipopeptides are potent pH dependent antifungal agents” (J Med Chem, 2012).
Converted amounts (≈) assume the structure as drawn. The source made the active and inactive calls. The rule behind the calls is not given here.

What was measured:
Aspergillus fumigatus [1] = experiment: Induction of membrane damage in Aspergillus fumigatus at 1.56 to 100 uM at pH 5.5 by Sytox green-based fluorescence assay; format: functional, organism-based
Procedure, shortened: (§1)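 A. fumigatus at 2 × 10^3 CFU/mL in RPMI/MOPS (pH 7.4 or 5.5) was grown 20 h at 35 °C. Sytox green was added at 0.2 μM final in sodium phosphate buffer (pH 5.5 or 7.5) for 15 min. Peptides were then added at 100–1.56 μM final. Fluorescence (ex 485/em 530 nm) was read after 1 h.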

Aspergillus fumigatus [2] = experiment: Antifungal activity against Aspergillus fumigatus ATCC 26430 after 48 hrs at pH 5.5; format: functional; details: ATCC 26430, 48 h
Procedure, shortened: (§2)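 The method followed CLSI M38-A2 (Aspergillus) or M27-A3. Medium was RPMI 1640 with 0.165 M MOPS and L-glutamine, without NaHCO3, at pH 5.5 or 7.5. Inoculum of 2 × 10^3 CFU/mL was mixed 1:1 with serial 2-fold peptide dilutions. Incubation was at 35 °C: 48 h for A. fumigatus and C. albicans, 72 h for C. neoformans. MIC was read by eye as no growth. Values are averages of duplicates.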

Aspergillus fumigatus [3] = experiment: Induction of membrane depolarization in Aspergillus fumigatus at 1.56 to 100 uM at pH 5.5 by DiSC3(5)-based fluorescence assay; format: functional, organism-based
Procedure, shortened: (§3)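 A. fumigatus was pregrown 20 h at 35 °C from 2 × 10^3 CFU/mL in RPMI/MOPS (pH 7.4 or 5.5). Cells were loaded with DiSC3(5) at 0.2 μM final in sodium phosphate buffer (pH 5.5 or 7.5) for 15 min. Peptides were added at 1.56–100 μM final, and fluorescence (ex 640/em 660 nm) was read after 1 h.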

Aspergillus fumigatus [4] = experiment: Antifungal activity against Aspergillus fumigatus ATCC 26430 after 48 hrs at pH 7.5; format: functional; details: ATCC 26430, 48 h; procedure, shortened: as §2
Candida albicans [5] = experiment: Antifungal activity against Candida albicans ATCC 10231 after 48 hrs at pH 7.5; format: functional; details: ATCC 10231, 48 h; procedure, shortened: as §2
Aspergillus fumigatus [6] = experiment: Induction of membrane depolarization in Aspergillus fumigatus at 1.56 to 100 uM at pH 7.5 by DiSC3(5)-based fluorescence assay; format: functional, organism-based; procedure, shortened: as §3
Cryptococcus neoformans [7] = experiment: Antifungal activity against Cryptococcus neoformans ATCC MYA422 after 72 hrs at pH 5.5; format: functional; details: ATCC MYA422, 72 h; procedure, shortened: as §2
Candida albicans [8] = experiment: Antifungal activity against Candida albicans ATCC 10231 after 48 hrs at pH 5.5; format: functional; details: ATCC 10231, 48 h; procedure, shortened: as §2
Aspergillus fumigatus [9] = experiment: Induction of membrane damage in Aspergillus fumigatus at 1.56 to 100 uM at pH 7.5 by Sytox green-based fluorescence assay; format: functional, organism-based; procedure, shortened: as §1
Cryptococcus neoformans [10] = experiment: Antifungal activity against Cryptococcus neoformans ATCC MYA422 after 72 hrs at pH 7.5; format: functional; details: ATCC MYA422, 72 h; procedure, shortened: as §2
Escherichia coli [11] = experiment: Antibacterial activity against Escherichia coli ATCC D21 after 18 to 20 hrs at pH 5.5; format: functional, organism-based
Procedure, shortened: (§4)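 Broth microdilution in LB: bacterial suspension at 10^6 CFU/mL mixed 1:1 with serial 2-fold peptide dilutions, made from a 1 mg/mL aqueous stock. Strains were E. coli ATCC D21 and S. aureus ATCC 6538P. MIC was the lowest concentration with no growth after 18–20 h. Values are averages of duplicate experiments.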

Staphylococcus aureus [12] = experiment: Antibacterial activity against Staphylococcus aureus ATCC 6538P after 18 to 20 hrs at pH 7.5; format: functional, organism-based; procedure, shortened: as §4
Staphylococcus aureus [13] = experiment: Antibacterial activity against Staphylococcus aureus ATCC 6538P after 18 to 20 hrs at pH 5.5; format: functional, organism-based; procedure, shortened: as §4
Escherichia coli [14] = experiment: Antibacterial activity against Escherichia coli ATCC D21 after 18 to 20 hrs at pH 7.5; format: functional, organism-based; procedure, shortened: as §4
[15] = Stability of the compound at 1 ug/uL after 2 hrs by RP-HPLC analysis in presence of proteinase K; format: ADME
Procedure, shortened: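 Peptide at 1 μg/μL in PBS (400 μL) mixed with 8 μL proteinase K solution (5 μg/μL; 2% DMSO final). Intact peptide quantified by RP-HPLC on a C4 column, 0.1% TFA water/acetonitrile, 10–90% B over 40 min. Measured against a peptide injection taken before enzyme addition. Melittin served as enzyme-activity control.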

Mus musculus [16] = experiment: Toxicity in immunocompromized ICR mouse assessed as visible signs of toxicity at 9 mg/kg, at pH 5.5 it administered on day 1, 4, 7 and 11 monitored for 28 days; format: organism-based; design: dose 9 mg/kg, route endotracheal; details: in vivo, inhaled_or_intranasal, pH 5.5, 9 mg/kg, 672 h
Procedure, shortened: (§5)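 Six-week-old female ICR mice (n = 5) were immunosuppressed with cortisone acetate (150 mg/kg in PBS/0.1% Tween 80, s.c.) 4 days before the first dose, on that day, and 2 and 4 days after. Peptide in saline at pH 5.5 was given i.t. on days 1, 4, 7 and 11. Survival, weight, appearance and behaviour were followed for 28 days.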

Aspergillus fumigatus [17] = experiment: Antifungal activity against Aspergillus fumigatus Af293 infected in immunocompromized ICR mouse assessed as reduction in fungal load in kidney at 4.5 mg/kg, at pH 5.5 it administered on day 1 and 4 measured after 5 days post infection (reference value: 20 to 5400 CFU); format: functional; details: route endotracheal
[18] = Ratio of LC50 for mouse RAW264.7 cells to MIC for Aspergillus fumigatus ATCC 26430; format: functional
Procedure, shortened: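 LC50: RAW264.7 macrophages in supplemented DMEM, 2 × 10^5 cells/well overnight, then peptide at 3.12–200 μM for 16 h. Viability read by XTT; LC50 from dose–response curves. MIC: CLSI M38-A2 broth microdilution, 2 × 10^3 CFU/mL A. fumigatus ATCC 26430 in RPMI 1640/0.165 M MOPS (pH 5.5 or 7.5). Serial 2-fold dilutions, 35 °C for 48 h, growth scored visually. In vitro values are means of duplicates.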

[19] = Toxicity in human RBC assessed as hemolytic activity at 125 uM at pH 7.5 after 60 mins by spectrophotometry; format: cell-based; details: erythrocyte, pH 7.5, 1 h
Procedure, shortened: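 Human erythrocytes (4% final) were incubated with peptide in PBS for 60 min at 37 °C. Hemoglobin release was read as supernatant absorbance at 540 nm. PBS alone served as the 0% reference and 1% Triton as the 100% reference. Values are averages of duplicates.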

Mus musculus [20] = experiment: Toxicity in immunocompromized ICR mouse assessed as weight loss at 9 mg/kg, at pH 5.5 it administered on day 1, 4, 7 and 11 monitored for 28 days; format: organism-based; design: dose 9 mg/kg, route endotracheal; details: in vivo, inhaled_or_intranasal, pH 5.5, 9 mg/kg, 672 h; procedure, shortened: as §5
Aspergillus fumigatus [21] = experiment: Antifungal activity against Aspergillus fumigatus Af293 infected in immunocompromized ICR mouse assessed as reduction in fungal load in spleen at 4.5 mg/kg, at pH 5.5 it administered on day 1 and 4 measured after 5 days post infection (reference value: 10 to 140 CFU); format: functional; details: route endotracheal
RAW264.7 = experiment: Cytotoxicity against mouse RAW264.7 cells at 200 uM after 16 hrs by XTT assay; format: cell-based; details: raw264.7, 16 h
Procedure, shortened: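 RAW264.7 macrophages were grown in DMEM with 10% FBS, L-glutamine, pyruvate and nonessential amino acids at 37 °C, 5% CO2. Cells were seeded at 2 × 10^5 per well overnight, then exposed to peptides at 3.12–200 μM for 16 h. Medium was replaced with fresh medium plus XTT reagent. LC50 was taken from dose–viability curves.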

Aspergillus fumigatus [22] = experiment: Antifungal activity against Aspergillus fumigatus Af293 infected in immunocompromized ICR mouse assessed as reduction in fungal load in lung at 4.5 mg/kg, at pH 5.5 it administered on day 1 and 4 measured after 5 days post infection (reference value: 80 to 12920 CFU); format: functional; details: route endotracheal

Structure (SMILES) | Activity (Aspergillus fumigatus [1]) | MIC (Aspergillus fumigatus [2]) [µM] | Activity (Aspergillus fumigatus [3]) | MIC (Aspergillus fumigatus [4]) [µM] | MIC (Candida albicans [5]) [µM] | Activity (Aspergillus fumigatus [6]) | MIC (Cryptococcus neoformans [7]) [µM] | MIC (Candida albicans [8]) [µM] | Activity (Aspergillus fumigatus [9]) | MIC (Cryptococcus neoformans [10]) [µM] | Activity (Escherichia coli [11]) | Activity (Staphylococcus aureus [12]) | Activity (Staphylococcus aureus [13]) | Activity (Escherichia coli [14]) | also measured
CCCCCCCCCCCCCCN[C@@H](Cc1cnc[nH]1)C(=O)N[C@@H](Cc1cnc[nH]1)C(=O)O | inactive | 50 (≈ 24.4 µg/mL) | inactive | > 100 | > 100 | inactive | 25 (≈ 12.2 µg/mL) | > 100 | inactive | > 100 | – | – | – | – | –
C[C@@H]1[C@H](O)[C@@H](C)/C=C/C=C/C=C/C=C/C=C/C=C/C=C/[C@H](O[C@@H]2O[C@H](C)[C@@H](O)[C@H](N)[C@@H]2O)C[C@@H]2O[C@](O)(C[C@@H](O)C[C@@H](O)[C@H](O)CC[C@@H](O)C[C@@H](O)CC(=O)O[C@H]1C)C[C@H](O)[C@H]2C(=O)O [AMPHOTERICIN B] | – | 1 (≈ 0.924 µg/mL) | – | 0.17 (≈ 0.157 µg/mL) | 0.33 (≈ 0.305 µg/mL) | – | 1.35 (≈ 1.25 µg/mL) | 2.7 (≈ 2.5 µg/mL) | – | 0.17 (≈ 0.157 µg/mL) | – | – | – | – | –
CCCCCCCCCCCCCCCCCC(=O)N[C@@H](Cc1c[nH]cn1)C(=O)N[C@@H](Cc1c[nH]cn1)C(=O)N1CCCN(C(=O)[C@H](Cc2c[nH]cn2)NC(=O)[C@H](Cc2c[nH]cn2)NC(=O)CCCCCCCCCCCCCCCCC)Cc2cc(cc(C(N)=O)c2)CN(C(=O)[C@H](Cc2c[nH]cn2)NC(=O)[C@H](Cc2c[nH]cn2)NC(=O)CCCCCCCCCCCCCCCCC)CCC1 | inactive | > 100 | inactive | > 100 | > 100 | inactive | 25 (≈ 47.5 µg/mL) | 100 (≈ 190 µg/mL) | inactive | > 100 | inactive | inactive | inactive | inactive | –
CC[C@H](C)[C@H](NC(=O)CN)C(=O)NCC(=O)N[C@@H](C)C(=O)N[C@H](C(=O)N[C@@H](CC(C)C)C(=O)N[C@@H](CCCCN)C(=O)N[C@H](C(=O)N[C@@H](CC(C)C)C(=O)N[C@H](C(=O)N[C@H](C(=O)NCC(=O)N[C@@H](CC(C)C)C(=O)N1CCC[C@H]1C(=O)N[C@@H](C)C(=O)N[C@@H](CC(C)C)C(=O)N[C@H](C(=O)N[C@@H](CO)C(=O)N[C@@H](Cc1c[nH]c2ccccc12)C(=O)N[C@H](C(=O)N[C@@H](CCCCN)C(=O)N[C@@H](CCCNC(=N)N)C(=O)N[C@@H](CCCCN)C(=O)N[C@@H](CCCNC(=N)N)C(=O)N[C@@H](CCC(N)=O)C(=O)N[C@@H](CCC(N)=O)C(N)=O)[C@@H](C)CC)[C@@H](C)CC)[C@@H](C)O)[C@@H](C)O)C(C)C)C(C)C [MELITTIN] | Active | – | Active | – | – | Active | – | – | Active | – | – | – | – | – | Stability ([15]; 2 h): Unstable
CCCCCC(=O)N[C@@H](Cc1cnc[nH]1)C(=O)N[C@@H](Cc1cnc[nH]1)C(=O)N1CCCN(C(=O)[C@H](Cc2cnc[nH]2)NC(=O)[C@H](Cc2cnc[nH]2)NC(=O)CCCCC)Cc2cc(cc(C(N)=O)c2)CN(C(=O)[C@H](Cc2cnc[nH]2)NC(=O)[C@H](Cc2cnc[nH]2)NC(=O)CCCCC)CCC1 | inactive | > 100 | inactive | > 100 | > 100 | inactive | > 100 | > 100 | inactive | > 100 | inactive | inactive | inactive | inactive | –
CCCCCCCCCCCCCC(=O)N[C@@H](Cc1c[nH]cn1)C(=O)N[C@@H](Cc1c[nH]cn1)C(=O)N1CCCN(C(=O)[C@H](Cc2c[nH]cn2)NC(=O)[C@H](Cc2c[nH]cn2)NC(=O)CCCCCCCCCCCCC)Cc2cc(cc(C(N)=O)c2)CN(C(=O)[C@H](Cc2c[nH]cn2)NC(=O)[C@H](Cc2c[nH]cn2)NC(=O)CCCCCCCCCCCCC)CCC1 [listing 1 of 2 here] | inactive | – | Active | – | – | Active | – | – | inactive | – | inactive | inactive | inactive | inactive | –
CCCCCCCCCCCCCC(=O)N[C@@H](Cc1c[nH]cn1)C(=O)N[C@@H](Cc1c[nH]cn1)C(=O)N1CCCN(C(=O)[C@H](Cc2c[nH]cn2)NC(=O)[C@H](Cc2c[nH]cn2)NC(=O)CCCCCCCCCCCCC)Cc2cc(cc(C(N)=O)c2)CN(C(=O)[C@H](Cc2c[nH]cn2)NC(=O)[C@H](Cc2c[nH]cn2)NC(=O)CCCCCCCCCCCCC)CCC1 [listing 2 of 2 here] | – | 3.12 (≈ 5.4 µg/mL) | – | > 100 | > 100 | – | 3.12 (≈ 5.4 µg/mL) | > 100 | – | > 100 | – | – | – | – | Activity (Mus musculus [16]): Non-toxic; CFU (Aspergillus fumigatus [17]): 70; Ratio [18]: 64; Activity [19]: Non-toxic; remaining at 2 h, 1 ug/uL ([15]; proteinase K, read-out: Stability): 80%; Activity (Mus musculus [20]): Non-toxic; CFU (Aspergillus fumigatus [21]): 20; Activity (RAW264.7): Non-toxic; CFU (Aspergillus fumigatus [22]): 40
